Arrestin-AP2 inh – inhibitors of human beta-arrestin and AP2 interaction | FITC-arrestin peptide / GST-AP2 beads, flow cytometry; AP2 beta2 appendage carries R879A mutation | inhibition, % at 10 µM | actives 0.31% (n = 340,000);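 active means inhibition above a set limit, near 3 SD of compounds lacking own fluorescence, cut at about 54% in these data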
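System: GST-AP2 R879A glutathione beads | Also added: FITC-arrestin peptide, 50 nM | Times: 12 min plus 1 h, RT | Signal: Bead flow cytometry, FITC channel | Buffer or medium: PBS with 0.05% Tween 20 and 0.1% BSA | Read-out basis: Percent drop in bead-associated FITC signal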
Xi reactivation – X-chromosome reactivation activator; actives 0.055% (n = 360,000); activation, % at 7.58 µM; AID 743238; XiGFP mouse fibroblasts, % GFP-positive cells imaging, 3 d; cells co-treated with 5-aza-dC sensitizer; scaled so ellipticine positive control = 100%;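 active means mean normalized replicate activation at least 10% and every replicate at or above 10%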
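Schedule: 3 d treatment, 15 min room-temperature fixation; system: 68-5-11 XiGFP fibroblast line; buffer or medium: DMEM plus 5-aza-dC sensitizer; control set: ellipticine 6 µM positive control; compound: one concentration, pinned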
MIN6 prolif – induces beta-cell replication in MIN6 cells | MIN6 cells proliferation, ATPlite luminescence, 48 h; cells starved in 0.2% serum; 100% = growth in 10% serum | proliferation, % at 10 µM | actives 0.29% (n = 330,000) | AID 2380;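 active means compounds whose signal lies at least 3.5 SD above the mean of all wells on their plate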
T cell modulator – T cell immune modulation candidate; response (vesicle binding), % at 7 µM; 2C CD8+ T cell-vesicle binding, flow cytometry; hits give low values; actives 0.068% (n = 330,000); AID 2052;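 active means response, share of CD8 T cells binding vesicles, and their 90th percentile fluorescence all below set limits, cut at about 80% in these data, passing the limit was not always enough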;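 further: values below 100% mean blocked vesicle binding to the CD8+ T cells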
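System: murine 2C transgenic CD8+ T lymphocytes; also added: QL9-loaded Drosophila micro-vesicles; times: binding 1.5 h at 37 °C; measured by: flow cytometry, PE anti-B7-1 (FL2) versus Alexa647 anti-CD8 (FL8), PFA-fixed; control set: Peptide-free naked vesicles (low) and QL9 vesicles with 0.7% DMSO vehicle (high)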
V-ATPase pH – regulators of yeast V-ATPase proton transport | actives 0.37% (n = 350,000) | S. cerevisiae, pHLuorin cytosolic pH fluorescence | AID 504577 | response, % at 10 µM; in the data active means response mostly above about 7.3%, no sharp cut-off; inactive means mostly below about 5.4%; further: actives read high
NTR1 agonist – NTR1 (human) agonism. P30989. NTR1-U2OS beta-arrestin-GFP spot imaging, agonist mode. activation, % at 20 µM. actives 0.17% (n = 330,000). AID 493036;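 active means activation at or above 40% of the spot to cytoplasm intensity ratio, with at least 20 cells analyzed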
Target sequence (P30989 whole entry, looked up): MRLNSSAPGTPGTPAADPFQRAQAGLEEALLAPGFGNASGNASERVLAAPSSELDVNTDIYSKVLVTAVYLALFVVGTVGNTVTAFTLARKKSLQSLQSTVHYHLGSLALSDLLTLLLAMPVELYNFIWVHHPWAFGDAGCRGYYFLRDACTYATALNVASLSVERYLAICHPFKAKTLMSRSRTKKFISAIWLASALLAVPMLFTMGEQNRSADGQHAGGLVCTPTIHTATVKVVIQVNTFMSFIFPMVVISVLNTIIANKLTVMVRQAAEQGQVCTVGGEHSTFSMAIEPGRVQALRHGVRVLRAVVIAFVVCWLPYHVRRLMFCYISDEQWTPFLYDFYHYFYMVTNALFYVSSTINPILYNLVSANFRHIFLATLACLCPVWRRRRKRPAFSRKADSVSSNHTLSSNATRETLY
A number is an active result; n = inactive; x = no result given. This is a sample that favours compounds with a hit; in the whole collection about 0.89% have one here.

SMILES | Arrestin-AP2 inh | Xi reactivation | MIN6 prolif | T cell modulator | V-ATPase pH | NTR1 agonist
Cc1ccccc1NC(=O)C1COc2ccccc2O1 (centres undefined) | n | n | n | n | n | n
O=C(NCC[C@H]1CC[C@H](NC(=O)c2cccnc2)[C@H](CO)O1)Nc1ccc(C(F)(F)F)cc1 | x | n | x | x | x | x
COc1ccc(S(=O)(=O)Nc2ccc3c(c2)C(=O)N([C@@H](C)CO)C[C@@H](C)[C@@H](CN(C)C(=O)Nc2cccc4ccccc24)O3)cc1 | x | n | x | x | x | x
CC(C)[C@H](NC(=O)c1ccccc1F)C(=O)OCC(=O)NC1CC1 | n | n | n | n | 20 | n
COc1ccc(C(=O)CN2C(=O)c3ccccc3C2=O)c(OC)c1C | n | x | n | n | 19 | n
COc1ccccc1C(=O)NC(=S)Nc1ccc(S(=O)(=O)N2CCN(C)CC2)cc1 | n | n | n | 0.0 | n | n
COc1ccc(S(=O)(=O)Nc2ccc3c(c2)C(=O)N([C@@H](C)CO)C[C@@H](C)[C@H](CN(C)S(C)(=O)=O)O3)cc1 | x | n | x | x | x | x
COc1ccc2c3c([nH]c2c1)[C@H](CO)N(C(=O)NC(C)C)CC31CCN(C(=O)c2ccncc2)CC1 | x | n | x | x | x | x
CCS(=O)(=O)NCC(c1cccnc1)N1CCN(c2ccccc2)CC1 (centres undefined) | n | n | n | n | 21 | n
COc1ccc(NC(=O)Nc2ccc3c(c2)C(=O)N([C@@H](C)CO)C[C@H](C)[C@@H](CN(C)C(=O)NC2CCCCC2)OCCCC[C@H](C)O3)cc1 | x | n | x | x | x | x
CCOc1ccc2nc(N/C(N)=N/C(=S)Nc3ccc(C)c(C)c3)nc(C)c2c1 | n | n | n | n | n | n
C[C@H](CO)N1C[C@H](C)[C@H](CN(C)Cc2ccc3c(c2)OCO3)Oc2c(NS(=O)(=O)c3cn(C)cn3)cccc2C1=O | x | n | x | x | x | x
COc1ccc(NC(=O)Nc2ccc(O)c3ccccc23)cc1 | n | n | n | 37 | n | n
O=C(C[C@H]1C=C[C@@H](NC(=O)CC2CC2)[C@@H](CO)O1)NCc1ccccc1 | x | n | x | x | x | x
C[C@H]1CN(C)C(=O)c2cccc(N(S(C)(=O)=O)S(C)(=O)=O)c2O[C@H]1CN(C)C(=O)OC(C)(C)C | x | n | x | x | x | x
CCOC(=O)Cc1csc(NC(=O)CCCc2ccccc2)n1 | n | n | n | 0.0 | n | n
Nc1nc(CN2CCN(c3ccccc3F)CC2)nc(Nc2ccc3c(c2)OCCO3)n1 | n | x | n | n | 15.6 | n
O=C(C#Cc1ccccc1)c1ccc([N+](=O)[O-])cc1 | n | x | n | x | 12 | n
CCOC(=O)N1CCC(Nc2c(NCCN3CCN(Cc4ccccc4)CC3)c(=O)c2=O)CC1 | n | x | n | n | 14 | n
Cc1ccc(-n2sc3ccccc3c2=O)cc1S(=O)(=O)N1CCCCC1 | 90 | n | n | n | n | n
Cc1cc(C)n2nc(SCC(=O)N(CC(C)C)c3c(N)n(CC(C)C)c(=O)[nH]c3=O)nc2n1 | n | n | n | n | n | n
C[C@@H]1CN([C@@H](C)CO)C(=O)c2cc(NC(=O)Nc3ccc4c(c3)OCO4)ccc2O[C@H]1CN(C)C(=O)Nc1ccc(C(F)(F)F)cc1 | x | n | x | x | x | x
CCC(=O)N1CCc2cc(Br)cc(S(=O)(=O)NCC3CCCO3)c21 (centres undefined) | n | x | n | n | 14 | n
C[C@@H]1CN([C@H](C)CO)C(=O)c2cc(NC(=O)Nc3ccc(F)cc3)ccc2O[C@H]1CN(C)Cc1ccc(C(=O)O)cc1 | x | n | x | x | x | x
CCC(C)c1nc2ccsc2c(N2CCOC2=O)c1-c1ccccc1 (centres undefined) | n | 19 | n | n | n | n
SMILES | Arrestin-AP2 inh | Xi reactivation | MIN6 prolif | T cell modulator | V-ATPase pH | NTR1 agonist
CCOc1ccc(CCNC(=O)CSc2cc(=O)n(C)c3ccccc23)cc1OCC | n | n | 0.0 | n | n | n
CN(Cc1ccc(F)cc1)Cc1nc(CCc2ccccc2)no1 | n | n | n | n | n | n
C[C@@H]1CN([C@@H](C)CO)C(=O)Cc2cc(NS(C)(=O)=O)ccc2O[C@H]1CN(C)S(C)(=O)=O | x | n | x | x | x | x
COc1ccc(CCC(=O)N2CCN(S(=O)(=O)c3ccc(C)cc3)CC2)cc1 | n | n | n | n | n | n
CC(=O)N(C1=C(Cl)C(=O)c2ccccc2C1=O)C1CCCCC1 | n | n | n | n | 141 | n
N#Cc1cccc(S(=O)(=O)NNC(=O)C23CC4CC(CC(C4)C2)C3)c1 | n | n | n | 58.3 | n | n
COc1cc(CN2CC3(CN(C(=O)c4ccc5c(c4)OCO5)C3)c3c(n(C)c4cc(OC)ccc34)[C@H]2CO)cc(OC)c1 | x | n | x | x | x | x
COCCCOc1cc(NCc2ccccc2)c2ncn(C(C)C)c2c1 | n | n | n | n | n | n
CCCCNC(=O)C(=O)NCc1ccncc1 | n | n | n | n | n | n
NC(=O)C1CCN(CC(=O)Nc2nc(-c3ccccc3)cs2)CC1 | n | n | n | n | n | n
CC(C)(COC(=O)c1ccccc1)N1CC2CCC(C1)O2 | n | n | x | x | 19 | x
CCOC(=O)C1CCN(S(=O)(=O)c2cccc(C(=O)Nc3ccccc3)c2)CC1 | n | n | n | n | n | n
COc1ccc(C2CC(C)(c3ccc(OC)cc3OC)Nc3ccccc3N2)c(OC)c1 (centres undefined) | n | n | n | 66 | n | n
O=C1C=CC(=O)N1c1cccc(-c2ccccc2)c1 | n | n | n | n | 32.4 | n
Cc1cccc2sc(NNC(=O)c3ccc(S(=O)(=O)N4CCCC(C)C4)cc3)nc12 (centres undefined) | n | n | x | n | 10 | x
O=C(O)CSc1ncccn1 | n | 53 | n | n | n | n
CC1(C)CC(=O)C=C(Nc2ccc(F)cc2)C1 | n | x | n | n | 14 | n
COc1ccc(S(=O)(=O)N2CCN(c3cnccn3)CC2)cc1OC | n | n | n | n | 16.4 | n
C[C@H](CO)N1C[C@H](C)[C@H](CN(C)C(=O)c2ccccc2F)Oc2ncc(-c3cncnc3)cc2C1=O | x | n | x | x | x | x
CCOc1ccc(C(=O)NC2CCCCCCC2)cc1 | n | n | n | n | n | n
Cn1c(O)c(N=NC(=N)N)c2ccccc21 | n | n | n | n | n | n
CCN1C(=O)[C@@H]2Cc3c([nH]c4ccccc34)C(c3cc(OC)c(OC)c(OC)c3)N2C1=S (some centres undefined) | n | 26 | n | n | n | n
CC1=C/C(=N\OS(=O)(=O)c2ccccc2)C(C(C)C)=CC1=O | n | x | x | n | 30 | x
COc1cc(/C=C/C(=O)O)cc(S(=O)(=O)N(C)CCO)c1OC | n | x | n | 0.0 | n | n
O=C(Nc1ccc(F)cc1F)c1ccc2c(=O)n3c(nc2c1)CCC3 | n | n | n | x | n | n
Cc1[nH]c2ccccc2c1C(=O)CSc1n[nH]c(N)n1 | n | n | n | n | 13.1 | n
Cc1ccc(S(=O)(=O)ON2C(=O)c3ccccc3C2=O)c(C)c1 | n | n | x | n | 8.1 | x
Cc1cc(=O)n2[nH]c(-c3ccco3)nc2n1 | n | x | n | n | n | n
Cc1ccccc1NS(=O)(=O)c1ccc(NC(=O)CSCc2ccc(Br)cc2)cc1 | n | x | n | 0.0 | n | n
